# Laboratory results from PubChem BioAssay.
# Unmarked numbers belong to inactive results. Inconclusive results are not listed. The source made the active and inactive calls.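 Rule for the calls, unless noted: active = cell viability at or below a set limit in both duplicate runs, the limit being the all-compound median minus 4 SD (cut at about 23% in these data, passing the limit was not always enough); inconclusive = no clear call, values can overlap the other calls; inactive = the rest.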
# Experiments:
# [1] = OD615 S. cerevisiae growth inhibition, permissive medium, pilot counter-assay, permissive growth control for S. cerevisiae lifespan shortening project (AID 705;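 active = growth inhibition above 25% in both replicates, a cutoff set 3 SD above the mean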); details: OD615, 24 h, at 10 µM, stronger effect = higher value
# Procedure, shortened: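 assay system = Saccharomyces cerevisiae strain carrying genetically modified DeaD replicative-lifespan system | technique = absorbance (optical density) at 615 nm | buffer or medium = permissive raffinose/galactose medium | timing = cells pre-grown 4 h, then 24 h compound exposure, 30 °C humidified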
# [2] = Restrictive medium S. cerevisiae growth inhibition, OD615, pilot screen of yeast lifespan reduction project, restrictive growth control (AID 706;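 active = growth inhibition above a set limit, 3 SD over mean compound inhibition, in both replicates, cut at about 43% in these data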;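 note: modified DeaD lifespan yeast strain shifted to restrictive glucose medium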); details: OD615, 48 h, at 10 µM, stronger effect = higher value
# Procedure, shortened: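 System: modified S. cerevisiae. Buffer or medium: CSMM-D glucose medium. Incubation: 4 h pre-growth plus 48 h compound exposure, 30 °C. Detection: absorbance (optical density) measured at 615 nm.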
# [3] = viability gain of MRP-1-high H69AR cells under doxorubicin, pilot screen, MRP-1 activator project, CellTiter-Glo, duplicate (AID 807;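 active = viability increase at or above a cutoff of the median across tested compounds plus 3 SD, cut at about 8.5% in these data, passing the limit was not always enough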;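 note: compound pretreatment 18-22 h then 72 h combined with doxorubicin; 0% = doxorubicin alone and 100% = vehicle without doxorubicin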); details: H69AR viability with doxorubicin, CellTiter-Glo luminescence; at 10 µM; stronger effect = higher value
# [4] = growth suppression of beta-catenin knockout HCT116, pilot screen, human colon tumor cells (AID 823); details: CellTiter-Glo, 60 h, at 10 µM, stronger effect = lower value;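 note: 0% = wells killed by 20 µM Hyamine and 100% = untreated DMSO cell wells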
# [5] = growth suppression of PTEN-deleted HCT116, pilot screen, cell-based, HCT116 clonal line, CellTiter-Glo (AID 824;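 active = viability at or below 27.92% in each of two runs, the all-compound median minus 4 SD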;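 note: 0% = 20 µM Hyamine control and 100% = vehicle cell control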); details: 60 h, at 10 µM, stronger effect = lower value
# [6] = inhibitors of the yeast RAM network, pilot screen, dse1pr::URA3 reporter, 5-FOA selection (AID 869;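 active = inhibition over a set limit, the all-compound mean plus 3 SD, in both replicate runs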;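 note: 0% = DMSO wells with no growth and 100% = 10 µM 1-NA-PP1 with full growth; RAM network block rescues cells from 5-FOA so hits raise OD615 growth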); details: S. cerevisiae dse1pr::URA3 5-FOA growth, OD615, 2 d; at 10 µM; stronger effect = higher value; strain carries analog-sensitive mutant Cbk1 kinase
# [7] = RAM signaling pathway blockade in yeast – S. cerevisiae, Pdr1DBD-CYC8 efflux-inhibited sensitized strain, primary screen (AID 1298;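 active = RAM network inhibition above 8.4% in each of two replicates, 3 SD over the compound average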;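 note: 0% = DMSO untreated cells without growth and 100% = 10 µM 1-NA-PP1 full growth; higher means more yeast growth rescued from 5-FOA killing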); details: S. cerevisiae cbk1-as DSE1-URA3 strain, 5-FOA growth OD615, 2 d; at 50 µM; stronger effect = higher value
SMILES,growth inhibition [1] [%],growth inhibition [2] [%],viability increase [3] [%],viability [4],viability [5],inhibition [6] [%],RAM network inhibition [7] [%]
O=C(Nc1nnc(-c2cccs2)o1)c1ccco1,-0.7,-3.64,-4.39,93.8%,89.8%,0.34,-2.19
COc1cccc(C2NC(C)(C(=O)O)C3C(=O)N(C(C)C)C(=O)C23)c1O (centres undefined),2.59,1.56,-1.19,91.5%,91.3%,1.82,2.7
O=S(=O)(NCC(c1cccnc1)N1CCN(c2ccc(F)cc2)CC1)c1cccs1 (centres undefined),-0.1,-0.165,-1.56,87.9%,86.8%,2.22,3.87
Cc1ccc(S(=O)(=O)N2CCCC(C(=O)O)C2)s1 (centres undefined),-4.2,-4.86,1.27,97%,99.6%,0.59,-1.67
Cc1cc(C)nc(SCC(=O)Oc2ccc3oc(=O)cc(C)c3c2)n1,-15.6,-10.1,-3.67,97%,95.4%,1.63,3.39
Cc1cc(N=CC2=C(O)CC(C)(C)CC2=O)no1,-11.7,-3.7,0.49,93.2%,104%,1.94,1.04
COc1cc(OC)cc(C(=O)NCCn2ccc3ccccc32)c1,-5.04,0.31,-3.92,92.8%,92.3%,1.16,7.95
Cn1cnc2c1c(=O)n(Cc1ccccc1)c(=O)n2C,-14.8,-14.2,-1.66,106%,97%,3.59,0.42
O=c1c2ccccc2ncn1-c1ccc2c(c1)OCCO2,-2.29,-19.6,-0.34,101%,94%,0.6,0.78
CCOC(=O)C1CCCN(Cc2nc(N)nc(Nc3ccccc3OC)n2)C1 (centres undefined),-0.44,-2.06,-3.66,88.8%,83.4%,0.15,0.43
Cc1ccccc1NC(=O)CN(C)S(=O)(=O)c1cccc2cccnc12,-2.9,-1.7,-0.34,105%,95.7%,1.74,2.49
CCOC(=O)c1[nH]c2c(c1C)C(=O)CC(c1ccc(F)cc1)C2 (centres undefined),-5.83,-18.5,-4.6,16.7% (active),20.4% (active),0.11,1.42
Cc1ccc(C(c2sc3ncnn3c2O)N2CCC(C)CC2)cc1 (centres undefined),1.13,10.3,3.76,102%,90.2%,1.9,2.69
CCOC(=O)c1nn(-c2ccc3c(c2)CCN3C(C)=O)cc1O,-3.56,-5.95,-1.4,101%,92.7%,0.375,3.05
CCCn1c(CCC(=O)O)ccc1-c1cccs1,5.45,7.04,-2.75,93.4%,102%,0.78,-0.03
CCCNC(=O)Nc1cc(OCC)c(N2CCOCC2)cc1OCC,-0.41,6.55,-1.37,99.6%,105%,1.57,0.87
CCSc1nnc2c(n1)[nH]c1c(C)cccc12,-6.89,-1.28,-5.1,47.9%,65.5%,4,4.68
O=C(CN1CCN(Cc2ccc(Cl)cc2)C1=O)NCCN1CCCC1,1.2,9.72,-0.85,107%,96.7%,1.54,1.2
COc1ccc(-n2c(Cn3c(=O)sc4ccccc43)nnc2SC)cc1,-12.1,-8.38,-2.26,101%,89.6%,2.47,1.33

SMILES,growth inhibition [1] [%],growth inhibition [2] [%],viability increase [3] [%],viability [4],viability [5],inhibition [6] [%],RAM network inhibition [7] [%]
CCc1ccccc1NC(=O)c1onc(C)c1Cl,-5.87,1.99,-0.41,108%,97.7%,2.18,-1.13
CC(=O)c1cc(F)c(N2CCN(CCC#N)CC2)cc1C,-3.07,-19.6,-0.38,105%,81.3%,0.35,0.47
CCC(Cc1ccccc1)NC(=O)CN1C(=O)CSc2ncccc21 (centres undefined),-2.26,-14.6,-2.81,85%,75.7%,0.665,-0.97
CCOc1ccccc1NC(=O)CCS(=O)(=O)c1cccc2nonc12,-15,-21.8,-4.44,103%,96.3%,1.34,5.48
CCOC(=O)Cn1c(C)nc2ccccc21,-14,-14,-1.63,102%,105%,1.29,1.95
Cc1c(C(=O)N2CCC(C(N)=O)CC2)sc(N)c1C#N,-12.1,-8.07,-0.41,94.7%,99.1%,2.91,9.2
N#CC1=C(N)SC(N)=C(C#N)C1C1CC=CCC1 (centres undefined),-18.9,-10.4,-0.79,108%,97.5%,2.11,0.74
O=C(CN1CCOc2ccccc21)N1CCC(Cc2ccccc2)CC1,-3.59,21.2,-3.42,88%,95.1%,1.46,8.63
CCOC(=O)CSc1nnc(Cn2c(=O)sc3ccccc32)n1-c1ccccc1C,-8.34,-6.71,-1.07,96.2%,96%,2.26,2.24
CCCc1[nH]nc2c1C(C1CCCCC1)C(C#N)=C(N)O2 (centres undefined),-4.03,-0.785,-6.54,12.5% (active),21.4% (active),2.06,1.58
C=C(C)CSc1nnc(-c2cccc(Cl)c2)n1N,3.94,14.4,0.23,95.9%,91.5%,1.77,-0.48
COc1ccccc1NC(=O)Cn1c(=O)n2nc(C)nc2c2ccccc21,-11,-16.9,-4.08,102%,90.3%,1.47,2.31
CCOC(=O)C1=C(C)NC(=O)NC1c1ccco1 (centres undefined),1.02,-9.79,-3.38,103%,105%,-0.995,-0.57
O=c1[nH]c2c(s1)C=Nc1ccccc1N2,-5.34,3.4,-2.29,89.9%,91.6%,1.6,0.32
CC(C)n1c(C(O)c2ccccc2)nc2ccccc21 (centres undefined),-5.87,-13.6,0.37,97.6%,88.1%,1.4,4.24
Cc1ccc(N2CCN(S(=O)(=O)c3ccc(F)cc3)CC2)c(C)c1,-0.375,-15.2,-1.12,66.6%,60.9%,-0.44,7.03
Cc1c(Br)cc(C(=O)NCCCN2CCOCC2)c(C)c1C,-0.405,-4.69,-3.23,94.8%,93.6%,0.595,0.82
C=CCn1c(=N)n(CC(O)COc2ccccc2OC)c2ccccc21 (centres undefined),-4.97,0.15,-4.19,73.9%,77.4%,1.92,1.07
